# Reference: ChEMBL document CHEMBL1151959, “Identification and biological evaluation of a series of 1H-benzo[de]isoquinoline-1,3(2H)-diones as hepatitis C virus NS5B polymerase inhibitors” (J Med Chem, 2009)
# Active and inactive are the calls of the source. The rule behind the calls is not given here.
# Tests used:
# [1] = biological target: RNA-directed RNA polymerase (Hepacivirus hominis, UniProt O39930, P495A); assay: Inhibition of HCV1b BK NS5B Cdelta21 RNA dependent RNA polymerase Thumb site 1 P495A mutant; parameters: species or system Hepatitis C virus (isolate BK)
# [2] = Cytotoxicity against human HuH7 cells by MTT assay; format: cell-based; settings: Huh-7 cells
# [3] = system: Hepatitis C virus; assay: Antiviral activity against HCV1b Con1 infected in human Huh7 clone HBI10A cells expressing HEPREP 1b replicon by cell-ELISA assay; format: functional, organism-based, Hepacivirus hominis; settings: isolate Con1, Huh-7
# [4] = Inhibition of HCV1b BK NS5B Cdelta21 RNA dependent RNA polymerase Thumb site 2 R501E mutant; parameters: species or system Hepatitis C virus (isolate BK)
# [5] = Inhibition of HCV1b BK NS5B Cdelta21 RNA dependent RNA polymerase; parameters: species or system Hepatitis C virus (isolate BK)
# In short: (§1)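 Truncated ΔC21 NS5B RdRp from the HCV genotype 1b BK strain or the genotype 2b 2b.2 strain. Values are the mean of two or more experiments, with SD within 30% of the mean.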
# [6] = biological target: RNA-directed RNA polymerase (Hepacivirus hominis, UniProt O39930, M414T); assay: Inhibition of HCV1b BK NS5B Cdelta21 RNA dependent RNA polymerase Palm site 1 and 2 M414T mutant; parameters: species or system Hepatitis C virus (isolate BK)
# [7] = Inhibition of HCV2b.2 NS5B Cdelta21 RNA dependent RNA polymerase; parameters: species or system Hepacivirus hominis, 2b.2; in short: as §1
# [8] = biological target: RNA-directed RNA polymerase (Hepacivirus hominis, UniProt O39930, M423K); assay: Inhibition of HCV1b BK NS5B Cdelta21 RNA dependent RNA polymerase Thumb site 2 M423K mutant; parameters: species or system Hepatitis C virus (isolate BK)
# [9] = system: Hepatitis C virus; assay: Antiviral activity against HCV1b Con1 infected in human Huh7 cells by replicon cell-ELISA assay; settings: isolate Con1, Huh-7
# [10] = AUC in rat at 3 mg/kg, po; format: ADME, organism-based; parameters: dose 3 mg/kg, route oral; settings: plasma
# In short: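 Single oral dose of 3 mg/kg given to rats. Compound concentrations were measured in plasma, and AUC was taken from the plasma exposure after oral dosing. The same rat study also included an iv administration arm.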
# [11] = Inhibition of Bovine viral diarrhea virus 1 RNA-dependent RNA polymerase
# [12] = system: Hepatitis C virus; assay: Antiviral activity against HCV1b BK infected in human H2B2 cells expressing HEPREP 2b replicon by cell-ELISA assay
# [13] = system: Hepatitis C virus (isolate BK); assay: Inhibition of HCV1b BK NS5B Cdelta21 RNA dependent RNA polymerase in pre-elongation phase assessed as residual enzyme activity at 6.4 uM to 3 nM preincubated for 15 mins with polyA oligoU18 RNA in room temperature
# In short: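 ΔC21-1b polymerase (20 nM) with polyA/oligoU18 RNA, preincubated 15 min at room temperature before compound addition or not preincubated. Compound titrated 3 nM to 6.4 μM. Residual activity measured.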
# [14] = Clearance in rat at 3 mg/kg, iv; format: ADME, organism-based; parameters: dose 3 mg/kg, route intravenous; settings: in vivo
# [15] = Lipophilicity, log D of the compound; format: physicochemical; settings: octanol/water
# [16] = Inhibition of HCV1a RB5 NS5B Cdelta21 RNA dependent RNA polymerase; parameters: species or system Hepatitis C virus subtype 1a
# [17] = system: Hepatitis C virus; assay: Antiviral activity against HCV 2b.2 infected in human Huh7 cells by replicon cell-ELISA assay; settings: 2b.2, Huh-7
# [18] = system: Hepatitis C virus (isolate BK); assay: Inhibition of HCV1b BK NS5B Cdelta21 RNA dependent RNA polymerase in pre-elongation phase assessed as residual enzyme activity at 1 uM preincubated for 120 mins with polyA oligoU18 RNA in room temperature
# In short: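 Preincubation time course: ΔC21-1b enzyme and polyA/oligoU18 RNA preincubated 0 to 120 min before adding compound at 1 μM. Residual polymerase activity measured.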
# [19] = Volume of distribution at steady state in rat at 3 mg/kg, iv; format: ADME, organism-based; parameters: dose 3 mg/kg, route intravenous; settings: in vivo, read-out: Vdss
# [20] = system: Hepatitis C virus (isolate BK); assay: Inhibition of HCV1b BK NS5B Cdelta21 RNA dependent RNA polymerase in pre-elongation phase assessed as residual activity at 1 uM to 0.1 nM preincubated for 5 mins with polyA oligoU18 RNA in room temperature in presence of heparin
# In short: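 Single-cycle conditions: ΔC21-1b enzyme and polyA/oligoU18 RNA preincubated 5 min, then compound added from 0.1 nM to 1 μM. Elongation started with 3H-UTP plus heparin (50 ng/μL) to trap free enzyme. Residual polymerase activity measured.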
# [21] = Solubility of the compound; format: physicochemical
# [22] = Inhibition of HCV4a NS5B Cdelta21 RNA dependent RNA polymerase; parameters: species or system Hepatitis C virus subtype 4a
# [23] = system: Hepatitis C virus; assay: Antiviral activity against HCV H77-1a infected in human Huh7 cells by replicon cell-ELISA assay; settings: genotype 1a H77, Huh-7
# [24] = Inhibition of HCV2a.4 NS5B Cdelta21 RNA dependent RNA polymerase; parameters: species or system Hepacivirus hominis, 2a.4
# [25] = Oral bioavailability in rat at 3 mg/kg; format: ADME, organism-based; settings: in vivo
# [26] = biological target: Genome polyprotein (GB virus-B, UniProt Q69422); assay: Inhibition of Hepatitis GB virus B NS5B RNA dependent RNA polymerase
# [27] = Inhibition of DNA polymerase 1 Klenow fragment
# [28] = Inhibition of HIV reverse transcriptase; parameters: species or system Human immunodeficiency virus
# [29] = system: Hepatitis C virus; assay: Antiviral activity against HCV1b BK infected in human Huh7 cells by replicon cell-ELISA assay; settings: Huh-7
# [30] = Inhibition of HCV3a.7 NS5B Cdelta21 RNA dependent RNA polymerase; parameters: species or system Hepacivirus hominis, 3a.7
# [31] = Inhibition of HCV6a NS5B Cdelta21 RNA dependent RNA polymerase; parameters: species or system Hepatitis C virus subtype 6a
# In short: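 Purified ΔC21-truncated NS5B RNA-dependent RNA polymerase from HCV genotype 6a, run alongside enzymes from the other major genotypes. Each value is the mean of two or more separate experiments, with SD within ±30% of the mean.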
# [32] = Elimination half life in rat at 3 mg/kg, iv; format: ADME, organism-based; parameters: dose 3 mg/kg, route intravenous; settings: in vivo
# [33] = Cmax in rat at 3 mg/kg, po after 0.7 hrs; format: ADME, organism-based; parameters: dose 3 mg/kg, route oral; settings: in vivo
compound,measurement,setting,value
CC(C)N(c1cc(-c2ccccc2)sc1C(=O)O)C(=O)[C@H]1CC[C@H](C)CC1,IC50,[1],40 nM
same,CC50,[2],> 50000 nM
same,EC50,[3],1400 nM
same,IC50,[4],100 nM
same,IC50,[5],9 nM
same,IC50,[6],16 nM
same,IC50,[7],> 10000 nM
same,IC50,[8],> 500 nM
NS(=O)(=O)c1cccc(N2C(=O)c3cccc4c(NCCO)ccc(c34)C2=O)c1,CC50,[2],> 50000 nM
same,EC50,[3],> 50000 nM
same,IC50,[5],1600 nM
same,IC50,[7],> 50000 nM
CCNc1ccc2c3c(cccc13)C(=O)N(c1cccc(Br)c1)C2=O,IC50,[5],29 nM
same,IC50,[7],185 nM
CN(CCO)c1ccc2c3c(cccc13)C(=O)N(c1cccc(Br)c1)C2=O,IC50,[5],500 nM
same,IC50,[7],1800 nM
CNCCNc1ccc2c3c(cccc13)C(=O)N(c1cccc(Br)c1)C2=O,CC50,[2],1500 nM
same,EC50,[3],2000 nM
same,IC50,[5],130 nM
same,IC50,[7],400 nM
O=C1c2cccc3c(NC4CCN(Cc5ccccc5)CC4)ccc(c23)C(=O)N1c1cccc(Br)c1,CC50,[2],5200 nM
same,EC50,[3],2200 nM
same,IC50,[5],< 14 nM
same,IC50,[7],43 nM
O=C1c2cccc3c(NC4CCNCC4)ccc(c23)C(=O)N1c1cccc(Br)c1,CC50,[2],3500 nM
same,EC50,[3],1900 nM
same,IC50,[5],30 nM
same,IC50,[7],120 nM
CC(C)CNc1ccc2c3c(cccc13)C(=O)N(c1cccc(Br)c1)C2=O,CC50,[2],> 50000 nM
same,EC50,[3],11000 nM
same,IC50,[5],130 nM
same,IC50,[7],90 nM
OCCNc1ccc2c3c(cccc13)CN(c1cccc(Br)c1)C2,IC50,[5],> 50000 nM
same,IC50,[7],> 50000 nM
O=C1c2ccc(NCCO)c3cccc(c23)CN1c1cccc(Br)c1,IC50,[5],850 nM
same,IC50,[7],3500 nM
COCCNc1ccc2c3c(cccc13)C(=O)N(c1cccc(Br)c1)C2=O,IC50,[5],24 nM
same,IC50,[7],124 nM
Nc1ccc2c3c(cccc13)C(=O)N(c1cccc(Br)c1)C2=O,IC50,[5],190 nM
same,IC50,[7],300 nM
O=C1c2cccc3c(NC4CCCCC4)ccc(c23)C(=O)N1c1cccc(Br)c1,CC50,[2],> 50000 nM
same,EC50,[3],> 50000 nM
same,IC50,[5],66 nM
same,IC50,[7],120 nM
O=C1c2cccc3c(NCCO)ccc(c23)C(=O)N1c1cccc(Br)c1,EC50,[9],6400 nM
same,AUC,[10],9.7 µM·h
same,IC50,[11],> 50000 nM
same,EC50,[12],11000 nM
same,CC50,[2],76000 nM
same,Activity,[13],inactive
same,clearance,[14],12 mL/min/kg
same,logD,[15],3.45
same,IC50,[16],64 nM
same,EC50,[17],11100 nM
same,Activity,[18],inactive
same,Vd,[19],1.1 L/kg
same,Activity,[20],Active
same,solubility,[21],0.44 µg/mL
same,IC50,[22],540 nM
same,EC50,[23],4700 nM
same,IC50,[24],770 nM
same,bioavailability,[25],83%
same,IC50,[26],> 50000 nM
same,IC50,[27],> 50000 nM
same,IC50,[28],> 50000 nM
same,EC50,[29],4600 nM
same,IC50,[30],760 nM
same,IC50,[31],490 nM
same,IC50,[7],180 nM
same,half-life,[32],42 min
same,Cmax,[33],4 µM
O=C1c2cccc3c(N[C@H]4CC[C@@H](C(=O)O)CC4)ccc(c23)C(=O)N1c1cccc(Br)c1,CC50,[2],> 50000 nM
same,EC50,[3],3800 nM
same,IC50,[5],42 nM
same,IC50,[7],110 nM
O=C1c2cccc3c(NCCO)ccc(c23)C(=O)N1c1ccccc1,IC50,[5],1700 nM
same,IC50,[7],> 50000 nM
O=C1c2cccc3cccc(c23)C(=O)N1c1cccc(Br)c1,IC50,[5],> 50000 nM
same,IC50,[7],> 50000 nM
